B1: tRNA (parent)
chain: GUUCCGUUGGCGUAAUGGUAACGCGUCUCCCUCCUAAGGAGAAGACUGCGGGUUCGAGUCCCGUACGGAACG

Variants at the floor of the assay were thinned out. A value given as a limit tells only on which side of the number the result lay.

In this series the parent is B1. Put plainly: yeast fitness relative to wild type (ratio to wild type); higher = fitter; tRNA-Arg(CCU), competitive growth, 37 C, YPD. The procedure, abridged: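 Variants of the tRNA-Arg(CCU) gene, chemically synthesised with a 3% per-site mutation rate at 69 sites, were placed at the native genomic locus in Saccharomyces cerevisiae. The pooled strains were competed in YPD at 37°C for 24 hours in six parallel replicates. Gene amplicons from the start population and from each end population were read by 100-nucleotide paired-end sequencing. Darwinian fitness relative to wild type came from changes in genotype frequencies; genotypes needed ≥ 100 starting reads, and estimates < 0.5 were set to 0.5.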
With GUUCCGUUGGCGUAAUGGUAACGCGAGUCGCUCCUUACGAGAAGAUUGGGGGUUCGAGUCCCGUUCGGAACG [U26A C27G C30G A36U G38C C46U C49G A65U], the yeast fitness came to 0.573.
Turning to GUUCCGUUGGCGUAAUGGUAACGCGAGUCCCUCCUAAGGAGAAGACUGCGGGUUCGAGUCCCGUACGGAACG [U26A C27G], the yeast fitness was 0.57.
The figure for GUUCCGUUGGCGUAAUGGUAACGCGACUCACUCAUAAGGAGAAGACUCCGGGUUCGAGUCCCGUACGUAACG [U26A C30A C34A G48C G68U] is at most 0.5; for GUUCCGUUGGCGUAAUGGUAACGCGACUCCCUCCUAAGGGGAAGACUGGGGGUUCGAGUCACGUACGGAACG [U26A A40G C49G C61A] it is 0.626.
The figure for GUUCCGUUGGCGUAAUGGUAACGCGACUCCCUCCUAAGGAGCAGACUGUGGGUUCGAGUGCCGUAAGGAACG [U26A A42C C49U C60G C66A] is 0.733; for GUUCCGUUGGCGUAAUGGUAACGCGAUUCCCUCCUAAGGAGAAGAGUGCGGGUUCGAGUCCCGUACGGAACG [U26A C27U C46G] it is 1.
The same measure for GUUCCGUUGGCGUAAUGGUAACGCGACUCCCUCCUAAGGAGAAGGCUGCGGGUCCGAGUCCCGUACGGAACG [U26A A45G U54C]: 0.52; for GUUCCGUUGGCGUAAUGGUAACGCGACUCACUCCUAAGGAGAAGACUGCGGGUUCGAGUCCCGUCCGGAACG [U26A C30A A65C]: 0.511.
Consider GUUCCGUUGGCGUAAUGGUAACGCGACUCCCUCUUAAGGAGAAGACUGGGGGUUCGAGUCCCGUAAGGAACG [U26A C34U C49G C66A], for which the yeast fitness is at most 0.5.
The figure for GUUCCGUUGGCGUAAUGGUAACGCGACUCCGUCCUAAGGAGAAGACUGCGGGUUCGAGUCCUGUACGGAACG [U26A C31G C62U] is 0.647.
Consider GUUCCGUUGGCGUAAUGGUAACGCGACUGCCUCCUAAGGAGAAGACUGCGGGUUCGAAUCCCGUACGGACCG [U26A C29G G58A A70C], for which the yeast fitness was determined as 0.631.
The same measure for GUUCCGUUGGCGUAAUGGUAACGCGACUCCCUCCUAAGGAGAAGAUUGCGGGUUCGAGUCCCGUCCGGAACG [U26A C46U A65C]: 0.631; for GUUCCGUUGGCGUAAUGGUAACGCGACUCCCUCCUAAGGAGAAGACUGUGGGUUCGAAUCCCGUACGGAACG [U26A C49U G58A]: at most 0.5.
Regarding GUUCCGUUGGCGUAAUGGUAACGCGACUCCCUCCUAAGGAGAAGACUGUGGGUUCGAGUCGCGUACGGAACG [U26A C49U C61G], the yeast fitness was at most 0.5.
The same measure for GUUCCGUUGGCGUAAUGGUAACGCGACUCGCUCCUAACGAGUAGACUGCGGGUUCGACUCCCGUACGGAACG [U26A C30G G38C A42U G58C]: 0.759; for GUUCCGUUGGCGUAAUGGUAACGCGACUCCCUCCUAAGGAGAAGACUGGGGGUUCGAGUCACGUACGGAACG [U26A C49G C61A]: at most 0.5; for GUUCCGUUGGCGUAAUGGUAACGCGACUCCCUCCUAAGGAGAAGACUGCGGGUUCGAGUCCCGUUCAGAACG [U26A A65U G67A]: 0.62.
Take GUUCCGUUGGCGUAAUGGUAACGCGACUCCGUCCUUAGGAGAAGACUGCGGGUUCGAGUCCCGUUCGGAACG [U26A C31G A36U A65U]: the yeast fitness worked out at 0.681.
Turning to GUUCCGUUGGCGUAAUGGUAACGCGACUCACUCCUUAGGAGAAGACUGCGGAUUCGAAUCCCGUACGGAACG [U26A C30A A36U G52A G58A], the yeast fitness was at most 0.5.
Regarding GUUCCGUUGGCGUAAUGGUAACGCGACUCCCUCCUAAGGAGACGUCUGCGGGUUCGAGUCCCGUCCGGAACG [U26A A43C A45U A65C], the yeast fitness is at most 0.5.
The figure for GUUCCGUUGGCGUAAUGGUAACGCGAGUCCUUCCUAAGGAGAAGAAUGCGGGUUCGAGUCCCGUCCGAAACG [U26A C27G C31U C46A A65C G68A] is 0.626.
The same measure for GUUCCGUUGGCGUAAUGGUAACGCGACUCUCUCCUAAGGAGAAGACUGCGGGUACGAGUCCCGUACGGAACG [U26A C30U U54A]: at most 0.5.
The figure for GUUCCGUUGGCGUAAUGGUAACGCGAGUCCGUCCUAACGAGAAGACUGCGGGUUCGAGUCCCGUACGGAACG [U26A C27G C31G G38C] is at most 0.5; for GUUCCGUUGGCGUAAUGGUAACGCGAGUCCCUCCUAAGGAGAAGACUGCGGGUUCGAGUCCAGUACGGAACG [U26A C27G C62A] it is at most 0.5.
With GUUCCGUUGGCGUAAUGGUAACGCGACUCCCUCGUAAGGAGAAGGCUGCGGGUUCGAGUCCCGUACGGAACG [U26A C34G A45G], the yeast fitness came out at 0.517.
The same measure for GUUCCGUUGGCGUAAUGGUAACGCGACUCCCUCCUAAGGAGUAGACUGCGGGUUCGAGUCCCGUACGGAACG [U26A A42U]: 0.981.
The figure for GUUCCGUUGGCGUAAUGGUAACGCGACUCCCUCCUAAGGAGAAGACUGCGGGUUCGAGUCCCGUGCGGAACG [U26A A65G] is 0.822; for GUUCCGUUGGCGUAAUGGUAACGCGACUCCCUCCUAAGGAGAAGACUGCGGGUUCGAGUCCCGUUCGGAACG [U26A A65U] it is 0.829.
The figure for GUUCCGUUGGCGUAAUGGUAACGCGACUCUCUCCUAAGGAGAAGACUGCGGGUUCGAGUCCCGUACGGAACG [U26A C30U] is 0.787; for GUUCCGUUGGCGUAAUGGUAACGCGACUCCCUCCUAAGGAGACGACUGCGGUUUAGAGUCCCGUACGGAACG [U26A A43C G52U C55A] it is at most 0.5; for GUUCCGUUGGCGUAAUGGUAACGCGACUCCCUCGUAAGGAGAAGACUGCGGGUUCGUGUCCUGUACGGAACG [U26A C34G A57U C62U] it is 0.582.
Regarding GUUCCGUUGGCGUAAUGGUAACGCGACUCCCUCCUAAGGAGAAGAUUGCGGGUUCGAGUCCCGUACGGAACG [U26A C46U], the yeast fitness was found to be 0.874.
The same measure for GUUCCGUUGGCGUAAUGGUAACGCGACUCCUUCCUAAGGAGAAGACUGCGGGUUCGAGUCCCGUACGAAACG [U26A C31U G68A]: 0.716; for GUUCCGUUGGCGUAAUGGUAACGCGACUCCCUCCUAAGGAGAAGACUGGGGGUUCGAGUCCCGUACGGACCG [U26A C49G A70C]: 0.574; for GUUCCGUUGGCGUAAUGGUAACGCGACUCCCUCUUAAGGAGAAGACUGCGGGUUCGAGUCCAGUACGGAACG [U26A C34U C62A]: at most 0.5.
The same measure for GUUCCGUUGGCGUAAUGGUAACGCGACUCCCUCCUAAGGAGAUGACUGCGGGUUCGAGUCCCGUACGAAACG [U26A A43U G68A]: at most 0.5; for GUUCCGUUGGCGUAAUGGUAACGCGAUUCCCUCCUAAGGAGAAGACUGAGGGUUCGAGUCCCGCACGGAACG [U26A C27U C49A U64C]: at most 0.5.
The same measure for GUUCCGUUGGCGUAAUGGUAACGCGACUCCCUCCUAAGGAGAAGACUGCGGGUUAGUGUCCCGUACGGAACG [U26A C55A A57U]: at most 0.5.
